Data reported in publication PMC3607822 (The Journal of General Physiology, 2013).
Numbering of substitutions follows the chain as printed. Each block holds one compound with its values, some of them ahead of it.

What was measured:
[1] = biological target: T1, human CNGA3 wild-type homomeric channels (Homo sapiens, UniProt Q16281); assay: Inside-out patch clamp, homomeric CNGA3 wild type expressed in X. laevis oocytes; format: biochemical
T1 sequence (Q16281 1-694): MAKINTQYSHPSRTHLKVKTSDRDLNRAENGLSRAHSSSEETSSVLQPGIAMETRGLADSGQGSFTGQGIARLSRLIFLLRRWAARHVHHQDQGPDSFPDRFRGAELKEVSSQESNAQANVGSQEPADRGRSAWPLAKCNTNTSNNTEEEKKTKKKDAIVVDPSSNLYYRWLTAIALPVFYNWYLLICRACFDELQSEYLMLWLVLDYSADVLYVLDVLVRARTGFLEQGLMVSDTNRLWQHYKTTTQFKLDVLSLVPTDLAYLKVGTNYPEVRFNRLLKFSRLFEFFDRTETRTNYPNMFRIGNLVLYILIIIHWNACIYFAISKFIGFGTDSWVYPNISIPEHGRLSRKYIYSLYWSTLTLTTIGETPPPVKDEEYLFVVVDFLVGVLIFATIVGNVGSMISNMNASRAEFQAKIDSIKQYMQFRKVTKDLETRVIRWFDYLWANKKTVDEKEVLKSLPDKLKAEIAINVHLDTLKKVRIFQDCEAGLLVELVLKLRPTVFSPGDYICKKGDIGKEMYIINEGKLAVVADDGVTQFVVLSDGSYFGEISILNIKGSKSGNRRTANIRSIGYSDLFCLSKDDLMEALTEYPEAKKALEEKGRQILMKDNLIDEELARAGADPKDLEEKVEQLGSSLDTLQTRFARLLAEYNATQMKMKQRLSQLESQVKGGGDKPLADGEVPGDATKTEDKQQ

CNG channels = conditions: ref Fodor et al., 1997; cited from earlier work
[2] = biological target: T2, A3-N7R-A,RR-QQ+B3 channels (Homo sapiens, UniProt Q16281+Q9NQW8, R101A/R103A/R643Q/R646Q/R72A/R75A/R81A/R82A/R86A); assay: Inside-out patch clamp, A3-N7R-A,RR-QQ+B3; format: biochemical; conditions: 10 µM PIP2 or 1 µM PIP3
T2 sequence (Q16281 1-694 R72A/R75A/R81A/R82A/R86A/R101A/R103A/R643Q/R646Q): T1 sequence (Q16281 1-694) with R72A, R75A, R81A, R82A, R86A, R101A, R103A, R643Q, R646Q
T2 sequence (Q9NQW8 1-809): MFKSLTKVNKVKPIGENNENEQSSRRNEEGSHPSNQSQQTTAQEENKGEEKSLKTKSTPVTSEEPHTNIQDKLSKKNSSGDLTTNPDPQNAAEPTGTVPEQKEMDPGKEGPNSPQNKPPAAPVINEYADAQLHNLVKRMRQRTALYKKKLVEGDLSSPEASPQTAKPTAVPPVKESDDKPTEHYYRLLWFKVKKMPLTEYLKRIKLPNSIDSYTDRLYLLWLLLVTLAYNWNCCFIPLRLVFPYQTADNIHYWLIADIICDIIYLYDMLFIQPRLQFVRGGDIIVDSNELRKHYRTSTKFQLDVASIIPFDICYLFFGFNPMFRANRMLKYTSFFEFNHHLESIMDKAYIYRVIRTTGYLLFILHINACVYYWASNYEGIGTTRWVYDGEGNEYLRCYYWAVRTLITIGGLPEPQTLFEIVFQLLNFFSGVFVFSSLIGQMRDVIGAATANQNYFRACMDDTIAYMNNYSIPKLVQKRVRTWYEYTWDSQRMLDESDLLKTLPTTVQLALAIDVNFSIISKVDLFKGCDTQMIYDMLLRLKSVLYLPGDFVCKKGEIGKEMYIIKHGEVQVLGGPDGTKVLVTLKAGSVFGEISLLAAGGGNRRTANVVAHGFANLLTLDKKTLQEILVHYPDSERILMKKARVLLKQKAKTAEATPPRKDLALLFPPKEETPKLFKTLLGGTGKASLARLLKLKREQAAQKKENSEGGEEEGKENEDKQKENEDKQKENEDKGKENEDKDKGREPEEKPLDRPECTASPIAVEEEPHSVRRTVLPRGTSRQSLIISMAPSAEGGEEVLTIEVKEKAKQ
Method in brief: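 Subunit cRNAs (~20 ng, B in excess over A) injected into stage IV Xenopus oocytes; inside-out patches 2–7 d later, 20–22°C, symmetric 130 mM NaCl, 0.2 mM EDTA, 3 mM Hepes pH 7.2. Heteromer formation checked by 25 µM l-cis-diltiazem with 1 mM cGMP. diC8 phosphoinositides applied intracellularly in phosphatase-inhibitor cocktail. cGMP dose–response at +80 mV, leak-subtracted, Hill fit before/after for K1/2; mean ± SEM.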

[3] = biological target: T3, heteromeric CNGA3+CNGB3 channels (Homo sapiens, UniProt Q16281+Q9NQW8); assay: Inside-out patch clamp, heteromeric CNGA3+CNGB3; format: biochemical
T3 sequence (Q16281 1-694): T1 sequence (Q16281 1-694)
T3 sequence (Q9NQW8 1-809): T2 sequence (Q9NQW8 1-809)

CNGA1 homomeric channels = CNGA1 homomeric channels (Bos taurus, UniProt Q00194); assay: Inside-out patch clamp, homomeric CNGA1; format: biochemical, bovine; conditions: PIP3 or PIP2 application
CNGA1 homomeric channels, sequence (Q00194 whole entry): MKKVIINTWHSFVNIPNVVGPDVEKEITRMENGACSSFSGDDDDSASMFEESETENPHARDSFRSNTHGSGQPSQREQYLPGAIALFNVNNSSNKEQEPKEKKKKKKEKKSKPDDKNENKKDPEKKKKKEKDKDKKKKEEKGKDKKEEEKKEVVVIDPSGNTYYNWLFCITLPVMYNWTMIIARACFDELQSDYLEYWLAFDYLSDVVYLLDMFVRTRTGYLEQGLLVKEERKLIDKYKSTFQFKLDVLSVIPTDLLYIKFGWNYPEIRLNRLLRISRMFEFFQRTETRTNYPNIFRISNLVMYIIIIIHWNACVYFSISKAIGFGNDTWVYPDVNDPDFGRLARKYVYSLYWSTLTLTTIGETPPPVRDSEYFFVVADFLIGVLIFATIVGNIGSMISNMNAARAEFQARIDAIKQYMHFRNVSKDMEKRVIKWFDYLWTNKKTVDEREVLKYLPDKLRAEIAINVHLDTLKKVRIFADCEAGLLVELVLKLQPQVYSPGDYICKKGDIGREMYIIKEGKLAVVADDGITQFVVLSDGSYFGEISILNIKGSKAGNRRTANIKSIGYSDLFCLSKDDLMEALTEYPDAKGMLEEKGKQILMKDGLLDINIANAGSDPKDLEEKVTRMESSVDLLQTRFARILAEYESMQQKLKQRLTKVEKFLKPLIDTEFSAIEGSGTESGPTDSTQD

[4] = biological target: T4, CNGA3 P99L, A105P (PA-LP) channels (Homo sapiens, UniProt Q16281, A105P/P99L); assay: Inside-out patch clamp, CNGA3 P99L, A105P; format: biochemical; conditions: after PIP3 or PIP2 application
T4 sequence (Q16281 1-694 P99L/A105P): T1 sequence (Q16281 1-694) with P99L, A105P

[5] = mean, after 1 µM PIP3 or 10 µM PIP2
[6] = representative patch, after PIP3 or PIP2

Compound: C=C1[C@@H](C)[C@H]2[C@H](Cc3ccccc3)NC(=O)[C@]23[C@H](OC(C)=O)/C=C/[C@@](C)(O)C(=O)[C@@H](C)C/C=C/[C@H]3[C@@H]1O [cyto D, cytochalasin D]
effect on cAMP efficacy ([1]; 10 µM cyto D applied to inside-out patches): decrease in cAMP efficacy

Compound: CCCCNc1ccc(C(=O)OCCN(C)C)cc1 [tetracaine]
greater affinity for closed compared with open channels (CNG channels): ~1,000 fold

regulation of apparent cGMP affinity [2]: insensitive to regulation
effect on currents elicited by 5 µM cGMP ([3]; 1 µM PIP3 or 10 µM PIP2): attenuated the currents
Imax cAMP/cGMP after phosphoinositide ([3]; after PIP2 or PIP3 application): 0.27 ± 0.02
Hill coefficient h after phosphoinositide [3, 5]: 1.6
K1/2 cGMP after phosphoinositide [3, 5]: 23.4 ± 1.8 µM
Hill coefficient h after phosphoinositide [3, 6]: 1.6
K1/2 cGMP after phosphoinositide [3, 6]: 24.5 µM
Imax cGMP compared with initial values ([3]; saturating cGMP, after 1 µM PIP3 or 10 µM PIP2): 85.3 ± 3.7%
effect on relative cAMP efficacy (CNGA1 homomeric channels): decreased relative cAMP efficacy
effect on maximal cGMP current ([1]; 1 mM cGMP): not significantly altered
K1/2 cAMP after phosphoinositide ([1]; apparent cAMP affinity after PIP3 or PIP2 application): 1.13 ± 0.04 mM
Hill coefficient h after phosphoinositide [4]: 1.7
K1/2 cGMP after phosphoinositide [4]: 8.7 ± 0.4 µM
Compound: phosphatidylinositol (4,5)-biphosphate [PIP2]

Compound: poly-lysine
Imax cAMP/cGMP after poly-lysine ([1]; poly-lysine applied to control patches (no exogenous PIPn)): 0.10 ± 0.01
